High-throughput results: PubChem, Broad Institute
Sampled rows, rich in hits. Any-hit rate of the full collection: about 3.3%.
FGF22 binding: shifts melting point of recombinant human FGF22; Q9HCT0; recombinant FGF22 thermal shift, SYPRO orange fluorescence; percent of sucrose octasulfate shift, DMSO zero; activity (Tm shift, normalised), % at 9.99 µM; actives 1.5% (n = 340,000); AID 651658;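 active = mean Tm shift, scaled 0 neutral to 100 positive control, at about 1.3% or above, every replicate too, limit read from the data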
Target sequence (Q9HCT0 whole entry, looked up): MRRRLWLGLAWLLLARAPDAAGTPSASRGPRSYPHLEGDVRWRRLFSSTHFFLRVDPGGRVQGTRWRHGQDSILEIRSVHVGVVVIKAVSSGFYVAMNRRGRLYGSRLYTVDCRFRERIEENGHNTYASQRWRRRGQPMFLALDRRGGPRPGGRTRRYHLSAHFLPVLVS
Xi reactivation: activators of X-chromosome reactivation in mouse fibroblasts | XiGFP mouse fibroblasts, % GFP-positive cells imaging, 3 d; cells co-treated with 5-aza-dC sensitizer; scaled so ellipticine positive control = 100% | activation, % at 7.58 µM | actives 0.055% (n = 360,000) | AID 743238;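 active = mean normalized replicate activation at least 10% and every replicate at or above 10%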
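System: SV40-immortalized XiGFP fibroblast cells, line 68-5-11 / Incubation: 3-day compound exposure, then 15 min fixation at room temperature / Compound: single concentration per compound, delivered by pin transfer / Buffer or medium: DMEM plus 5-aza-dC sensitizer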
DENV2 CPE rescue: DENV2-induced cell death inhibition; AID 651640; DENV2-infected cells, cytopathic effect rescue, plate reader; actives 1.7% (n = 350,000); CPE inhibition, % at 9.99 µM; in the data active = CPE inhibition above about 20%, passing the limit was not always enough; tested in BHK-21 cells
E-sel inducer: E-selectin induction on HUVECs; P16581; HUVEC E-selectin immunofluorescence imaging; normalized: neutral wells 0, TNF-alpha wells 100; activation, % at 7.58 µM; actives 0.37% (n = 260,000);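 active = mean E-selectin-positive cell signal at least 10% of the positive control, reached in at least 60% of replicates, without over 20% cell loss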
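Test system: HUVEC | Signal: Immunofluorescence imaging | Read-out: Percent E-selectin-positive cells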
Statin myotox sup: protects C2C12 myotubes from simvastatin toxicity; ATP luminescence, 48 h; scaled: DMSO 0, geranylgeraniol control 100; rescue of ATP level, % at 7.49 µM; actives 0.78% (n = 330,000); AID 602340;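 active = mean ATP rescue above about 67%, or every replicate alone reaching that limit, limit read from the data, passing the limit was not always enough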;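 also: myotubes were challenged with 10 µM simvastatin during compound exposure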
PglD DTNB: blocks C. jejuni PglD acetyltransferase activity; purified PglD enzyme, DTNB colorimetric CoA detection; inhibition, % at 12.5 µM; actives 0.098% (n = 360,000); AID 602405; in the data active = inhibition above about 16%, passing the limit was not always enough
Numbers stand for hits; - = inactive; ? = inconclusive; . = no result given.

SMILES	FGF22 binding	Xi reactivation	DENV2 CPE rescue	E-sel inducer	Statin myotox sup	PglD DTNB
Cc1ccc(S(=O)(=O)N2[C@@H](c3ccc(Br)cc3)C(C(=O)O)=CC[C@H]2c2ccc(C(C)C)cc2)cc1	-	-	23	-	-	-
Cc1cc(C)n(C(=O)CCCn2cc([N+](=O)[O-])cn2)n1	43	-	-	.	.	.
O=C(COC(=O)c1cccc(S(=O)(=O)N2CCCCCC2)c1)Nc1ccccc1C(F)(F)F	-	-	-	-	-	-
CC(C)NC(=O)N1C[C@@H]2[C@H](c3ccccc31)[C@@H](CO)N2C(=O)c1ccccc1	-	-	29.1	-	-	-
CC(C)C1Cc2[nH]c(=S)[nH]c(=O)c2C(c2ccc(Cl)cc2)O1 (configuration not stated)	-	-	-	-	-	-
CC(=O)C1=C(O)C(=O)N(Cc2ccco2)C1c1ccccc1F (configuration not stated)	-	-	-	-	.	.
O=C(CSc1nccn1Cc1ccco1)Nc1ccccc1F	-	-	-	-	-	-
O=C(Nc1cccc(Cl)c1)N[C@@H]1CC[C@@H](CCNC(=O)C2CC2)O[C@H]1CO	-	-	-	-	-	-
CCC(=O)Nc1ccc2c(c1)OC[C@H](C)N(C(=O)Cc1cccnc1)C[C@H](C)[C@H](OC)CN(C)C2=O	-	-	-	-	-	-
CCC(C)(C)NC(=O)CN(C(=O)c1csnn1)c1ccccc1-c1ccccc1	42.9	-	-	.	-	.
CCOc1cc(/C=N/n2cnnc2)ccc1OS(=O)(=O)c1ccc(C)cc1	43.7	-	-	.	.	.
CCNC(=O)[C@H]1[C@H](CO)[C@H]2Cn3c(ccc(-c4cccc(OC)c4)c3=O)[C@H]2N1C(=O)NC(C)C	-	-	31	-	-	-
Cc1nnc(SCC(=O)NCc2ccccc2)n1-c1ccccc1	.	.	.	-	103	-
N#Cc1ccc(-c2ccc(C3[C@H]4CNC[C@@H]3N4C(=O)NC3CCCC3)cc2)cc1 (some centres not stated)	.	-	-	-	.	.
O=C1c2ccccc2NC(c2ccc(Br)s2)N1O (configuration not stated)	-	-	52.7	.	.	.
Cc1ccc(S(=O)(=O)N(C)C)cc1NC(=O)COC(=O)C1CCCC1	-	-	34	-	-	-
Cc1cc(C)cc(C(=O)N2CCN=C2c2ccccc2)c1	43.2	-	.	.	.	.
O=c1oc(CCCO)cc2ccc(C#Cc3ccsc3)cc12	-	-	.	-	-	-
N#Cc1cnn(-c2cccc(Cl)c2)c1N	43	-	-	.	.	.
C/C=C/Cn1c(SCc2ccccc2)nc2c1c(=O)[nH]c(=O)n2C	.	.	.	.	116.5	-
Nc1[nH]c2cc([N+](=O)[O-])ccc2c1-c1ccccn1	-	100	-	.	-	-
CN(C)C(=O)[C@H]1[C@H](CO)[C@H]2Cn3c(ccc(-c4ccccc4F)c3=O)[C@H]2N1C(=O)C1CC1	-	-	-	-	-	-
COCc1cn(CC[C@@H]2CC[C@@H](NC(=O)Nc3ccc(Cl)cc3)[C@H](CO)O2)nn1	-	-	-	-	-	-
CNC[C@@H]1Oc2ccc(NC(=O)Nc3cccc4ccccc34)cc2C(=O)N([C@H](C)CO)C[C@@H]1C	-	-	-	.	-	-
O=C(C[C@H]1C=C[C@H](NS(=O)(=O)c2cccc(F)c2)[C@H](CO)O1)NCc1ccc2c(c1)OCO2	-	-	-	-	-	-
SMILES	FGF22 binding	Xi reactivation	DENV2 CPE rescue	E-sel inducer	Statin myotox sup	PglD DTNB
CNCC(C)COc1ccccc1OCc1ccccc1 (configuration not stated)	-	-	64	.	.	.
CNC[C@H]1OCCCC[C@@H](C)Oc2ccc(NS(=O)(=O)c3cn(C)cn3)cc2C(=O)N([C@H](C)CO)C[C@H]1C	-	-	-	-	.	-
COC(=O)C1=C(C)N(Cc2ccccc2)C(=NCC(C)C)N[C@H]1c1cccc(F)c1	-	-	25.1	-	-	-
COc1ccc(C(=O)N2CCCCC2c2cc(C(=O)Nc3ccc(OC)cc3C)no2)cc1 (configuration not stated)	-	-	-	-	-	-
COc1ccccc1CCC(=O)N1CCC(n2nccc2NC(=O)CC(C)C)CC1	-	-	?	-	-	-
COc1ccc(N2C(=O)C(CC(N)=O)N(NC(=O)c3cccc(OC)c3)C2=S)cc1 (configuration not stated)	-	-	31	-	.	.
CC(=O)N1CC(=O)N2[C@H](CO)[C@@H](c3ccc(-c4ccc(C)cc4)cc3)[C@@H]2C1	-	-	-	-	.	.
O=C([C@@H]1[C@@H](CO)[C@@H]2Cn3c(ccc(-c4ccccc4)c3=O)[C@@H]2N1CCC(F)(F)F)N1CCOCC1	-	-	-	-	-	-
FC(F)(F)c1ccccc1Cc1c(-c2cccc(Br)c2)nc2ccc(Br)cn12	19.9	-	-	-	-	-
COc1ccc(OCC(=O)Nc2nc3ccccc3[nH]2)cc1	.	.	.	.	74	-
O=C(Cc1cccc([N+](=O)[O-])c1)Nc1ccc(C(=O)N2CCCCC2)cc1	-	-	81	-	-	-
COC(=O)CN1C(=O)N/C(=C/c2ccc(OC)cc2)C1=O	43	-	-	.	.	.
Cc1ccccc1NC(=O)c1cc2ccccc2o1	-	-	-	-	-	-
CN(C)c1ccc(C(=O)OCC(=O)NCC2CCCO2)cc1 (configuration not stated)	.	.	.	.	-	-
Cc1ccc2nc(-c3cccc(Br)c3)c(Cc3ccsc3)n2c1	-	-	24.4	-	.	.
COc1cc(-c2cnc3c(NC=O)cc(-c4ccccc4)cn23)cc(OC)c1OC	-	-	-	-	-	-
COCC(=O)N1C[C@@H](C)[C@@H](OC)CN(C)C(=O)c2ccc(NC(=O)Nc3ccccc3)cc2OC[C@@H]1C	.	-	-	-	-	-
CCC(C)NC(=O)c1nc2c(nnn2Cc2ccccc2Cl)c(=O)[nH]1 (configuration not stated)	43	-	-	.	.	.
COc1ccc(/C=C2\SC(=O)N(CC(=O)Nc3cccnc3)C2=O)cc1OC	-	-	23	.	-	-
O=C(COC(=O)c1cccc(Br)c1)Nc1ccc2[nH]c(=O)[nH]c2c1	-	-	73	.	-	-
O=C(CCOc1ccccc1)Nc1ccnn1C1CCN(Cc2ccc(CO)o2)CC1	2.5	-	-	-	.	-
